Among the data in ChEMBL document CHEMBL1129558, “2(S)-((3,5-bis(trifluoromethyl)benzyl)-oxy)-3(S)-phenyl-4- ((3-oxo-1,2,4-triazol-5-yl)methyl)morpholine (1): a potent, orally active, morpholine-based human neurokinin-1 receptor antagonist” (J Med Chem, 1996) are IC50, pKa and ED50 values, retold here.

One data set has as its target Substance-P receptor (Homo sapiens, UniProt P25103). As to the kind of experiment: Displacement of [125I]-labeled SP from human Tachykinin receptor 1 expressed in CHO cells. The class given is cell-based. In a few lines:
(§1)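 Human receptor expressed in CHO cells; values are given as mean with SD from 3 determinations unless otherwise stated.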
For orientation: Displacement assays read how much labelled ligand stays bound in the presence of the test substance.

The nature of data set [1]: Physicochemical property was determined. The class given is ADME.
A further data set has as its system Cavia porcellus. As to the kind of experiment: SP-induced dermal inflammation assay in guinea pig after peroral administration followed by SP challenge id after 1 hr. The class given is functional. Particulars: oral, read-out: ID50 (the source's name). In outline: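 Guinea pigs received antagonist orally, then an intradermal substance P challenge 1 h later. Read-out was SP-induced plasma extravasation in skin. Dose–response data used 5–12 animals per data point.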

The nature of data set [2]: Inhibition of [3H]diltiazem binding to L-type [Ca2+] channel in rabbit skeletal muscle. The class given is tissue-based, Oryctolagus cuniculus, Muscle tissue.
The target in another data set is T1, Neuromedin-K receptor (Homo sapiens, UniProt P29371).
T1 sequence (P29371 whole entry): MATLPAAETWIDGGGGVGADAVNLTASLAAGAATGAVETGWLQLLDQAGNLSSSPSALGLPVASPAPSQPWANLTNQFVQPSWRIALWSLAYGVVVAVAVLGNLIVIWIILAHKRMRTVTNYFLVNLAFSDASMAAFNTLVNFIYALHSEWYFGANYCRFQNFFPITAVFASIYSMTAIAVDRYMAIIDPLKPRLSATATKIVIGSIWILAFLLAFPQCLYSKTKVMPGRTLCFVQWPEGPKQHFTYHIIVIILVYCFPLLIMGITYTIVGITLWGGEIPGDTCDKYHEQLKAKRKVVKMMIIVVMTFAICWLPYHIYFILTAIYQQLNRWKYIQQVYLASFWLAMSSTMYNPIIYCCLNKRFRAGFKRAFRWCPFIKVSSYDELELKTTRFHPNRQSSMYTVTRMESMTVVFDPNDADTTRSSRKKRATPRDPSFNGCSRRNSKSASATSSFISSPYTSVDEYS
Nature of the data set: Displacement of [125I]-labeled SP from the human Tachykinin receptor 3 expressed in CHO cells. The class given is cell-based. In outline:
as §1

In a further data set the target is T2, Substance-K receptor (Homo sapiens, UniProt P21452).
T2 sequence (P21452 whole entry): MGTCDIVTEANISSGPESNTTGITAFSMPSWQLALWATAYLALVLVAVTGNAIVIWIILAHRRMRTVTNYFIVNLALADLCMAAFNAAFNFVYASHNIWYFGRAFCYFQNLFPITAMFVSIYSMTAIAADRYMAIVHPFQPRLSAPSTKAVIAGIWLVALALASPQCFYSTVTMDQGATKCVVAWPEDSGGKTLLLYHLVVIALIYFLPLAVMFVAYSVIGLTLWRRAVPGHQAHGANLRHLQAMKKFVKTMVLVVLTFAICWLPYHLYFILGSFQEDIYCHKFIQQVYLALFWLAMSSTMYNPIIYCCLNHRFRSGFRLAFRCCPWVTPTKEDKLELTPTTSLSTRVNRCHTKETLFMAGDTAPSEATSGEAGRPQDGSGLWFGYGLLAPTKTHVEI
Nature of the data set: Displacement of [125I]-labeled SP from the human Tachykinin receptor 2 expressed in CHO cells. The class given is cell-based. In outline:
as §1

Data set [3] in a line: Physicochemical property pKa of benzyl amine was determined.
A short description of data set [4]: Physicochemical property pKa of piperdine amine was determined.

Substance-P receptor, sequence (P25103 whole entry): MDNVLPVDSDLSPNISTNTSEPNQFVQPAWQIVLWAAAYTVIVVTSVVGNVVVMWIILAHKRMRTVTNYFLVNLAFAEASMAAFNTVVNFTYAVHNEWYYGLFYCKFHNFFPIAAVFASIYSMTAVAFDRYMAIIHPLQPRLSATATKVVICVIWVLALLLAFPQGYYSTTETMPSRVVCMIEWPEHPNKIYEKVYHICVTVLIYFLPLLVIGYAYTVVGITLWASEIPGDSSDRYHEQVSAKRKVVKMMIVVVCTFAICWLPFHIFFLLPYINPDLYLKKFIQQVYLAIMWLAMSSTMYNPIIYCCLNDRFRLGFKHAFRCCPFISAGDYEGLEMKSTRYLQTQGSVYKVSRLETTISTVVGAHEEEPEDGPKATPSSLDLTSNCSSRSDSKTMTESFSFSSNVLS

As to `FC(F)(F)c1cc(CO[C@@H]2OCCN[C@H]2c2ccccc2)cc(C(F)(F)F)c1` (stereo in doubt; 22), the IC50 at Substance-P receptor was determined as 19 nM.

`FC(F)(F)c1cc(CO[C@H]2OCCN[C@@H]2c2ccccc2)cc(C(F)(F)F)c1` (stereo in doubt; 13): the IC50 on Substance-P receptor worked out at 287 nM. Still for that read-out and setting: for `COC(=O)CN1CCO[C@H](OCc2cc(C(F)(F)F)cc(C(F)(F)F)c2)[C@@H]1c1ccccc1` the value was 1.6 nM; for `NC(=O)CN1CCO[C@H](OCc2cc(C(F)(F)F)cc(C(F)(F)F)c2)[C@@H]1c1ccccc1`, 1.1 nM. On the same count and under the same terms, as for `FC(F)(F)c1cc(CO[C@H]2OCCN(Cn3cncn3)[C@H]2c2ccccc2)cc(C(F)(F)F)c1`, the figure is 0.13 nM. With `O=c1[nH]nc(CN2CCO[C@H](OCc3cc(C(F)(F)F)cc(C(F)(F)F)c3)[C@@H]2c2ccccc2)[nH]1`, in data set [1], the pKa is less than 3. For the same molecule, in the data set on Cavia porcellus, the ED50 came to 0.009 mg/kg. Further, the IC50 in data set [2] stood at 11000 nM; at Substance-P receptor, 0.09 nM; on Neuromedin-K receptor it was 150 nM; at Substance-K receptor, 7000 nM. The molecule `FC(F)(F)c1cc(CO[C@@H]2OCCN[C@@H]2c2ccccc2)cc(C(F)(F)F)c1` (stereo in doubt; 21) displayed an IC50 at Substance-P receptor of 116 nM. Still for that read-out and setting: for `FC(F)(F)c1cc(CO[C@H]2OCCN[C@@H]2c2ccccc2)cc(C(F)(F)F)c1` (stereo in doubt; 20) the value was 21 nM. Turning to `COc1ccccc1CN[C@H]1CCCN[C@H]1c1ccccc1` [CP-99994], the pKa was determined as 4 in data set [3] and 8.7 in data set [4]. Further, in the data set with Cavia porcellus, the ED50 worked out at 1.6 mg/kg. Moreover, in data set [2], the IC50 was determined as 4000 nM. As to `FC(F)(F)c1cc(CO[C@@H]2OCCN[C@@H]2c2ccccc2)cc(C(F)(F)F)c1` (stereo in doubt; 14), the IC50 on Substance-P receptor is 59 nM. Still for that read-out and setting: for `FC(F)(F)c1cc(CO[C@@H]2OCCN[C@H]2c2ccccc2)cc(C(F)(F)F)c1` (stereo in doubt; 12) the value was 376 nM; for `O=C(O)CN1CCO[C@H](OCc2cc(C(F)(F)F)cc(C(F)(F)F)c2)[C@@H]1c1ccccc1`, 66 nM.

As usually defined, the IC50 is the point on the concentration scale where inhibition reaches its midpoint. Low values mean greater potency, high ones weaker potency. A word on the pKa: it is the negative logarithm of the acid dissociation constant.
